Measurements published in ChEMBL document CHEMBL2396655, “Design, synthesis, and biological evaluation of (E)-N-aryl-2-arylethenesulfonamide analogues as potent and orally bioavailable microtubule-targeted anticancer agents” (J Med Chem, 2013).
In brackets after ≈: the same amount, converted by molar mass. Activity calls are given as the source filed them. The calls are words filed in the database; no cut-off is given here.

Key:
[1] = system: LNCaP; assay: Cytotoxicity against human LNCAP cells after 96 hrs by trypan blue exclusion assay; assay type: functional
In short: (§1)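 Cells were grown in DMEM or RPMI with 10% FBS and plated at 2.5×10⁴ cells/well in 12-well dishes. Compounds were added 24 h later at various concentrations. After 96 h, viable cells were counted by trypan blue exclusion from duplicate wells. Results are the mean of two independent experiments.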

[2] = system: OVCAR-3; assay: Cytotoxicity against human OVCAR3 cells after 96 hrs by trypan blue exclusion assay; assay type: functional; details: OVCAR-3, 96 h; in short: as §1
[3] = Cytotoxicity against human U87 cells after 96 hrs by sulforhodamine B assay; assay type: functional, cell-based, U-87MG ATCC; details: U-87 MG
[4] = system: NCI-H417; assay: Cytotoxicity against human NCI-N417 cells after 96 hrs by trypan blue exclusion assay; assay type: functional; details: NCI-H417, 96 h
In short: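 Cells grown in DMEM or RPMI with 10% FBS and 1 unit/mL penicillin-streptomycin, seeded in 12-well dishes at 2.5 ×10⁴ cells/mL/well. Compound added 24 h later at various concentrations. Viable cells counted by trypan blue exclusion from duplicate wells after 96 h. Value taken from dose-response curves of two independent experiments.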

[5] = system: A-431; assay: Cytotoxicity against human A431 cells after 96 hrs by trypan blue exclusion assay; assay type: functional; details: A-431, 96 h; in short: as §1
[6] = system: BT-20; assay: Cytotoxicity against human BT20 cells after 96 hrs by trypan blue exclusion assay; assay type: functional; details: BT-20, 96 h; in short: as §1
[7] = Cytotoxicity against human NAMALWA cells after 96 hrs by trypan blue exclusion assay; assay type: functional; details: NAMALVA; in short: as §1
[8] = system: K562; assay: Cytotoxicity against human K562 cells after 96 hrs by trypan blue exclusion assay; assay type: functional, cell-based; in short: as §1
[9] = Cytotoxicity against human H80 cells after 96 hrs by trypan blue exclusion assay; assay type: functional; details: H80, 96 h; in short: as §1
[10] = system: DU-145; assay: Cytotoxicity against human DU145 cells after 96 hrs by trypan blue exclusion assay; assay type: functional, cell-based; in short: as §1
[11] = molecular target: Tubulin (Sus scrofa) (UniProt P02554+P02550); assay: Competitive binding affinity to pig brain tubulin vinblastine binding site at 0.1 to 100 uM after 1 hr by mass spectrophotometric analysis in presence of vinblastine
In short: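 Porcine brain tubulin (1.0 mg/mL) in PIPES 80 mM, MgCl₂ 2 mM, EGTA 0.5 mM, pH 6.9, at 37 °C. […] Competitor was 0.1–100 μM for 1 h. Unbound ligand in the 30 kDa ultrafiltrate was measured by MS. Runs were in triplicate; IC50 came from a Hill fit.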

[12] = species on record: Bos taurus; assay: Inhibition of bovine brain tubulin assessed as destabilization of microtubule polymerization at 10 uM over 40 mins by spectrophotometric analysis
In short: (§2)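 Purified bovine brain tubulin was incubated at 37 °C with 10 μM compound, DMSO or reference agents. Polymerization was followed as rising absorbance at 340 nm over 40 min. Data are representative of three independent experiments.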

[13] = species on record: Bos taurus; assay: Effect on bovine brain tubulin assessed as stabilization of microtubule polymerization at 10 uM over 40 mins by spectrophotometric analysis; in short: as §2
[14] = system: 2008; assay: Growth inhibition of human 2008 cells; assay type: functional
[15] = Growth inhibition of multidrug-resistant human MES-SA/Dx5 cells; assay type: functional
[16] = system: 2008; assay: Resistance factor, ratio of GI50 for paclitaxel-resistant human 2008/17/4 cells to GI50 for human 2008 cells; assay type: functional
[17] = Growth inhibition of paclitaxel-resistant human 2008/17/4 cells; assay type: functional
In short: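 Cells grown in DMEM or RPMI with 10% FBS and penicillin-streptomycin, seeded at 2.5 × 10⁴ cells/mL/well; compound added 24 h later over a concentration range. After 96 h, viable cells counted by trypan blue exclusion in duplicate wells. GI₅₀ is the concentration giving 50% growth inhibition, reported as mean ± SD of two independent experiments.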

[18] = system: MES-SA; assay: Resistance factor, ratio of GI50 for multidrug-resistant human MES-SA/Dx5 cells to GI50 for human MES-SA cells; assay type: functional
[19] = Growth inhibition of human MES-SA cells; assay type: functional
[20] = Solubility of the compound in water; assay type: physicochemical
[21] = Cytotoxicity against human Caco2 cells after 1 hr by Alamar Blue assay; assay type: cell-based; details: Caco-2 cells, read-out: LD50

SMILES	Activity [8]	IC50 ([8]; K562, 96 h) [µM]	Activity [10]	IC50 ([10]; DU-145, 96 h) [µM]	also measured
COc1cc(OC)c(/C=C/S(=O)(=O)Nc2ccc(OC)c(O)c2)c(OC)c1	Dose-dependent effect	0.015	Dose-dependent effect	0.03	GI50 [1]: 0.05 µM; GI50 [2]: 0.1 µM; IC50 [3]: 0.026 µM; GI50 [4]: 0.01 µM; GI50 [5]: 0.6 µM; GI50 [6]: 0.25 µM; GI50 [7]: 0.025 µM; GI50 ([8]; K562, 96 h): 0.015 µM; GI50 [9]: 0.025 µM; GI50 ([10]; DU-145, 96 h): 0.05 µM
CC[C@]1(O)C[C@H]2CN(CCc3c([nH]c4ccccc34)[C@@](C(=O)OC)(c3cc4c(cc3OC)N(C=O)[C@H]3[C@@](O)(C(=O)OC)[C@H](OC(C)=O)[C@]5(CC)C=CCN6CC[C@]43[C@@H]65)C2)C1	–	–	–	–	Activity [11]: Active
COC(=O)Nc1nc2cc(C(=O)c3cccs3)ccc2[nH]1	–	–	–	–	inhibition [12]: Active
CC(=O)O[C@H]1C(=O)[C@@]2(C)[C@H]([C@H](OC(=O)c3ccccc3)[C@]3(O)C[C@H](OC(=O)[C@H](O)[C@@H](NC(=O)c4ccccc4)c4ccccc4)C(C)=C1C3(C)C)[C@]1(OC(C)=O)CO[C@@H]1C[C@@H]2O [PACLITAXEL]	–	–	–	–	Activity [13]: Active; GI50 [14]: 0.003 µM; GI50 [15]: 0.75 µM; RatioGI50 [16]: 600; GI50 [17]: 2 µM; RatioGI50 [18]: 190; GI50 [19]: 0.004 µM
COc1cc(OC)c(/C=C/S(=O)(=O)Nc2ccc(OC)c(NC(C(=O)O)c3ccc(F)cc3)c2)c(OC)c1 (stereo not drawn)	Dose-dependent effect	0.02	Dose-dependent effect	0.075	solubility [20]: 10000 µg/mL (≈ 18.3 mM)
O=c1cc[nH]c(=S)[nH]1 [THIOURACIL]	–	–	–	–	CC50 at 1 h [21]: > 1000 µM
COc1cc(OC)c(/C=C/S(=O)(=O)Nc2ccc(OC)c(NCC(=O)O)c2)c(OC)c1	Dose-dependent effect	0.02	Dose-dependent effect	0.4	solubility [20]: 10000 µg/mL (≈ 22.1 mM); inhibition [12]: Active
COc1cc(OC)c(/C=C/S(=O)(=O)Nc2ccc(OC)c(NC(C(=O)O)c3ccccc3)c2)c(OC)c1 (stereo not drawn)	Dose-dependent effect	0.3	Dose-dependent effect	0.075	solubility [20]: 10000 µg/mL (≈ 18.9 mM)
O=S(=O)(/C=C/c1c(F)c(F)c(F)c(F)c1F)Nc1c(F)c(F)c(F)c(F)c1F	Dose-dependent effect	35	Dose-dependent effect	35	–
COc1ccc(/C=C/S(=O)(=O)Nc2ccc(OC)c(F)c2)cc1	Dose-dependent effect	1	Dose-dependent effect	5	–
COc1cc(OC)c(/C=C/S(=O)(=O)Nc2ccc(OC)c(NC(C(=O)O)c3ccc(Cl)cc3)c2)c(OC)c1 (stereo not drawn)	Dose-dependent effect	0.015	Dose-dependent effect	0.075	solubility [20]: 10000 µg/mL (≈ 17.8 mM)
COC(=O)C(Nc1cc(NS(=O)(=O)/C=C/c2c(OC)cc(OC)cc2OC)ccc1OC)c1ccccc1 (stereo not drawn)	Dose-dependent effect	2.5	Dose-dependent effect	2.5	–
COc1ccc(NS(=O)(=O)/C=C/c2c(F)c(F)c(F)c(F)c2F)cc1	Dose-dependent effect	5	Dose-dependent effect	10	–
COc1ccc(NS(=O)(=O)/C=C/c2cc(OC)c(OC)c(OC)c2)cc1[N+](=O)[O-]	Dose-dependent effect	75	Dose-dependent effect	75	–
COc1cc(OC)c(/C=C/S(=O)(=O)Nc2ccc(OC)c(F)c2)c(OC)c1	Dose-dependent effect	0.075	Dose-dependent effect	0.2	–
COc1cc(OC)c(/C=C/S(=O)(=O)Nc2ccc(OC)c(OP(=O)(O)O)c2)c(OC)c1	Dose-dependent effect	0.0075	Dose-dependent effect	0.04	–
